According to ChEMBL document CHEMBL1146008, “Design, synthesis, and evaluation of novel biarylpyrimidines: a new class of ligand for unusual nucleic acid structures” (J Med Chem, 2006):

How the values were obtained:
Nucleic Acid = assay: Inhibition of telomerase by TRAP assay; format: nucleic-acid assay, Homo sapiens
Method in brief: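 Human telomerase activity measured with a commercially available telomeric repeat amplification protocol (TRAP) kit. The value is the concentration giving 50% inhibition (telIC50). An internal reference telomerase inhibitor (BSU-1021) was run in the same assay.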

MCF7 = assay: Inhibition of human MCF7 cell growth at 100 uM relative to control; format: functional; details: values are per cent of control
NCI-H460 = assay: Inhibition of human NCI-H460 cell growth at 100 uM relative to control; format: functional; details: values are per cent of control
SF-268 = assay: Inhibition of human SF268 cell growth at 100 uM relative to control; format: functional; details: values are per cent of control

IC50 (Nucleic Acid) | Structure (SMILES) | growth, % of control at 100 µM (MCF7) | growth, % of control at 100 µM (NCI-H460) | growth, % of control at 100 µM (SF-268)
> 40 µM | CN(C)CCSc1ccc(-c2cc(-c3ccc(SCCN(C)C)cc3)ncn2)cc1 |  |  | 
 | CCN(CC)CCSc1ccc(-c2cc(-c3ccc(SCCN(CC)CC)cc3)ncn2)cc1 | 83% | 98% | 85%
 | OCCSc1ccc(-c2cc(-c3ccc(SCCO)cc3)ncn2)cc1 | 97% | 99% | 119%
> 40 µM | c1nc(-c2ccc(SCCN3CCCCC3)cc2)cc(-c2ccc(SCCN3CCCCC3)cc2)n1 | 68% | 98% | 79%
> 40 µM | CN(C)CCNC(=O)c1ccc(-c2cc(-c3ccc(C(=O)NCCN(C)C)cc3)ncn2)cc1 | 96% | 100% | 108%
 | c1nc(-c2ccc(SCCN3CCOCC3)cc2)cc(-c2ccc(SCCN3CCOCC3)cc2)n1 | 95% | 96% | 102%
> 40 µM | COCCSc1ccc(-c2cc(-c3ccc(SCCOC)cc3)ncn2)cc1 | 33% | 94% | 106%
10 µM | CCN(CC)CCNC(=O)c1ccc(-c2cc(-c3ccc(C(=O)NCCN(CC)CC)cc3)ncn2)cc1 |  |  | 
 | O=C(NCCO)c1ccc(-c2cc(-c3ccc(C(=O)NCCO)cc3)ncn2)cc1 | 83% | 104% | 104%
